The results in this text go back to PubChem BioAssay.

A short description of assay [1]: Her2 expression decrease, cell viability multiplex – SKBR3 breast tumor cells, AlphaScreen, ATP viability, primary screen (AID 461;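 active = Her2 level under about 52% in both replicate screens, with viability over 70% of control, limit read from the data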;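 for Her2 level: lower value means less Her2 protein in the cells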;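 for viability: percent of carrier control wells set as 100% viability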). To be noted: SKBR3 Her2 protein level, 18-24 h, measured here: SKBR3 viability, ATP luminescence, at 10 µM. Background: Bead proximity is the source of the signal in Alpha formats.
For assay [2], the target named is Receptor tyrosine-protein kinase erbB-2 (Homo sapiens) (UniProt P04626). The assay is described as above. To be noted: 18-24 h, at 10 µM, stronger effect = lower value.
Receptor tyrosine-protein kinase erbB-2 (Homo sapiens), sequence (P04626 whole entry, looked up): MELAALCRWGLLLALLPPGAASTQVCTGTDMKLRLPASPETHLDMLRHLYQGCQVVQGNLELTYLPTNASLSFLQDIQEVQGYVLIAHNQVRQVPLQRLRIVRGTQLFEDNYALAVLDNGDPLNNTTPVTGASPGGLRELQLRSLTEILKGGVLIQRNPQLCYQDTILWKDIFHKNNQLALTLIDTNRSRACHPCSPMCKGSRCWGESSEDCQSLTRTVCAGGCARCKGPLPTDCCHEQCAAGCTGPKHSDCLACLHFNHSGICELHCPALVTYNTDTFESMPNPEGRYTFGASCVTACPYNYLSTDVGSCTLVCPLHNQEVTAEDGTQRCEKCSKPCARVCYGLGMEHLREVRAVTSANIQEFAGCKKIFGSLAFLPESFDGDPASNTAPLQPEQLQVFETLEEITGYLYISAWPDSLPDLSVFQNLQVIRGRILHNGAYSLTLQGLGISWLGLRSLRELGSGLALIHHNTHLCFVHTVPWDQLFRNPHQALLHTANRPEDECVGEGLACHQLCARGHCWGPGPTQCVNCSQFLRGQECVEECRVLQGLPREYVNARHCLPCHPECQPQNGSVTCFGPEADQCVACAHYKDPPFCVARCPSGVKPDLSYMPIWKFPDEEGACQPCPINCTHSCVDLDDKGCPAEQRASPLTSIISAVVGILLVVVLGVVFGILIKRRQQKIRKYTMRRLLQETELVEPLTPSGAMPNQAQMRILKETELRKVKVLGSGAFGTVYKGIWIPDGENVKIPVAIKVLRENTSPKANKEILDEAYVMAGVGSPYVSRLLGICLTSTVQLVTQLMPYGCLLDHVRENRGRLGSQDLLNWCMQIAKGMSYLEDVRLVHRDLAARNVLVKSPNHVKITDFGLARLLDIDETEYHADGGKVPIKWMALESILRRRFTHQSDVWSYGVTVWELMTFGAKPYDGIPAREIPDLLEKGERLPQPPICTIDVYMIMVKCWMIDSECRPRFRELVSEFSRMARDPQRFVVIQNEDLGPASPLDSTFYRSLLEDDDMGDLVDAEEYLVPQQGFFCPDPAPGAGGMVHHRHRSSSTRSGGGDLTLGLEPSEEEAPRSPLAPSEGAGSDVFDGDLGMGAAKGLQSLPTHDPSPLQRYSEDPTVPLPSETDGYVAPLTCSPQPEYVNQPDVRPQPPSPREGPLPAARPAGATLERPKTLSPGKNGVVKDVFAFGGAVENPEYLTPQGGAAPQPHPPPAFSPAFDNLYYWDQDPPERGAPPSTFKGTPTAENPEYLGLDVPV
Assay [3] can be described thus: reduced viability of SK-BR-3 breast cancer cells – cell-based, 24 h, human, pilot screen (AID 572).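 Note: compound exposure lasted between 18 and 24 h rather than exactly 24 h; 100% = carrier-treated control wells.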 To be noted: SK-BR-3 viability, CellTiter-Glo luminescence, at 10 µM, stronger effect = lower value. On the technique in general: Cellular ATP, detected with luciferase, serves as a proxy for viable cell number.
The nature of assay [4]: HUVEC growth inhibition – cell-based, human, primary screen (AID 575;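 active = viability at or below 30% in both replicate assays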;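 note: 100% = median of untreated cell wells with 0.1% DMSO on each plate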). To be noted: HUVEC proliferation, CellTiter-Glo luminescence, 72 h; at 10 µM; stronger effect = lower value. A digest of the protocol: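 Test system: HUVEC primary cells. Quantity: 1250 endothelial cells in each well. Dosing: single-point 10 µM, DMSO 0.1% final. Incubation: 72 h treatment at 37 °C. Measured by: CTG luminescence. Control set: DMSO cell controls and MePR drug controls. Plate: collagen-coated 384-well format.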

Assay [5] can be described thus: H69AR cell proliferation blockers – human, duplicate replicates, primary screen (AID 580;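 active = viability at or under a set limit in both replicates, limit being median viability minus 3 SD, cut at about 48% in these data, passing the limit was not always enough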;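 note: 100% = mean luminescence of untreated wells and 0% = no signal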). Particulars: H69AR lung tumor cells viability, ATP luminescence, 72 h; at 10 µM; stronger effect = lower value.
Assay [6] in a line: MRP1 drug-resistance reversers in H69AR cells – cell-based, doxorubicin co-treatment, pilot screen (AID 601;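 active = viability loss from added drug above about 55%, and viability with drug at most 40%, in both replicates, limit read from the data, passing the limit was not always enough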). To be noted: CellTiter-Glo, 72 h, at 10 µM; for differential viability (reversal): stronger effect = higher value.
Assay [7] is described as follows: yeast transport mutant growth inhibition pilot in 384-well plates, post-Golgi transport modulator project (AID 636; in the data active = inhibition above about 31%). To be noted: absorbance 615 nm, about 18 h, stronger effect = higher value.
The nature of assay [8]: growth suppression of yeast trafficking mutant, preliminary HTS, modulators of trafficking downstream of Golgi apparatus project, 1536-format plate, OD 615 nm (AID 637; in the data active = inhibition above about 30%). Particulars: yeast transport mutant growth, absorbance 615 nm, 18 h; stronger effect = higher value.
[9] abbreviates: H69AR cells + 2 uM doxorubicin, measured here: viability with 2 uM doxorubicin, stronger effect = lower value.
Setting [10] is: H69AR cells, compound alone cytotoxicity.

The structures appear in SMILES notation. Active and inactive are the calls of the source.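 Rule for the calls, unless noted: active = viability at or below 10% of carrier control in both of two separate runs; inconclusive = viability at or below 10% in only one of the two runs; inactive = the rest.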

One may read the viability as a read-out of living cells in per cent, often relative to untreated cells. Broadly, the inhibition is the drop in the measured response relative to a control, in per cent. For the compound `COc1ccc(-c2noc(CN3C(=O)c4ccccc4C3=O)n2)cc1`, the viability in assay [1] was 102%; in assay [3] it was 102% (inactive); in assay [4], 97.5% (inactive); in assay [5], 102% (inactive); in assay [6] (setting [9]), 96.4%; in assay [6] (setting [10]), 102%. Besides, the Her2 level in assay [2] was 108% (inactive). In assay [6] (H69AR cells + 2 uM doxorubicin), the differential viability (reversal) is 5.23% (inactive). The results for the inhibition in assay [7] and in assay [8] were -0.92% (inactive) and 11.3% (inactive), respectively.
Turning to `CCN1CCN(CCNC(=O)c2cn(C(C)c3ccccc3F)nn2)CC1` (stereo not given), the viability in assay [1] is 122%; in assay [3] it was 122% (inactive); in assay [4], 82.3% (inactive); in assay [5], 96.4% (inactive); in assay [6] (setting [9]) it was 87.8%; in assay [6] (setting [10]), 96.4%. In assay [2], the Her2 level is 98.5% (inactive). In addition, the differential viability (reversal) in assay [6] (H69AR cells + 2 uM doxorubicin) was 8.63% (inactive). For the same compound, the inhibition was -2.73% (inactive) in assay [7] and -4.6% (inactive) in assay [8].
As for `COCCn1c(C)c(C(=O)O)sc1=S`, the viability in assay [1] was 99%; in assay [3] it was 99% (inactive); in assay [4], 108% (inactive); in assay [5], 104% (inactive); in assay [6] (setting [9]), 91.3%; in assay [6] (setting [10]) it was 104%. Moreover, the Her2 level in assay [2] is 118% (inactive). Besides, the differential viability (reversal) in assay [6] (H69AR cells + 2 uM doxorubicin) is 12.4% (inactive). Moreover, the inhibition in assay [7] is 0.79% (inactive); in assay [8], -6.5% (inactive).
For `CC(C)Oc1ccc(C2C(C(=O)c3ccco3)=C(O)C(=O)N2CCCN(C)C)cc1` (stereo not given), the viability in assay [1] is 89%; in assay [3], 89% (inactive); in assay [4], 118% (inactive); in assay [5], 110% (inactive); in assay [6] (setting [9]), 102%; in assay [6] (setting [10]), 110%. Moreover, in assay [2], the Her2 level is 99.5% (inactive). The differential viability (reversal) in assay [6] (H69AR cells + 2 uM doxorubicin) was 8.15% (inactive). Moreover, the inhibition in assay [7] was -1.18% (inactive); in assay [8] it was 8.2% (inactive).
As to `COc1ccc(CCNS(=O)(=O)c2ccc3c(c2)CCN3C(=O)CCC(=O)O)cc1OC`, the viability in assay [1] was 104%; in assay [3], 104% (inactive); in assay [4], 88.6% (inactive); in assay [5] it was 94.1% (inactive); in assay [6] (setting [9]), 89.8%; in assay [6] (setting [10]) it was 94.1%. In addition, the Her2 level in assay [2] was 89% (inactive). Further, the differential viability (reversal) in assay [6] (H69AR cells + 2 uM doxorubicin) was 4.3% (inactive). The inhibition is -2.37% (inactive) in assay [7] and -4.91% (inactive) in assay [8].
Regarding `COC(=O)c1cc2ccsc2n1CC(=O)N(C)c1ccccc1`, the viability in assay [1] was 89.5%; in assay [3] it was 89.5% (inactive); in assay [4], 90.2% (inactive); in assay [5], 84.2% (inactive); in assay [6] (setting [9]), 84%; in assay [6] (setting [10]), 84.2%. For the same compound, the Her2 level in assay [2] was 94.5% (inactive). For the same compound, the differential viability (reversal) in assay [6] (H69AR cells + 2 uM doxorubicin) is 0.29% (inactive). Besides, the inhibition is 0.26% (inactive) in assay [7] and -1.83% (inactive) in assay [8].
For `N/C(Cn1nnc(-c2ccccc2)n1)=N\O`, the viability was 97% in assay [1]; 97% (inactive) in assay [3]; 112% (inactive) in assay [4]; 107% (inactive) in assay [5]; 96.3% in assay [6] (setting [9]); 107% in assay [6] (setting [10]). Further, the Her2 level in assay [2] is 87.5% (inactive). In assay [6] (H69AR cells + 2 uM doxorubicin), the differential viability (reversal) is 11% (inactive). The inhibition in assay [7] was -2.5% (inactive); in assay [8] it was -5.08% (inactive).
Regarding `CCN(CC)C(=O)c1ccc(NS(=O)(=O)c2ccccc2)cc1`, the viability in assay [1] was 89.5%; in assay [3], 89.5% (inactive); in assay [4] it was 111% (inactive); in assay [5], 86.1% (inactive); in assay [6] (setting [9]) it was 87.3%; in assay [6] (setting [10]), 86.1%. The Her2 level in assay [2] is 130% (inactive). In addition, the differential viability (reversal) in assay [6] (H69AR cells + 2 uM doxorubicin) is -1.12% (inactive). Also, the inhibition was -1.32% (inactive) in assay [7] and -3.44% (inactive) in assay [8].
With `CC(=O)n1nc(-c2ccco2)nc1SCc1ccccc1`, the viability was 77% in assay [1]; 77% (inactive) in assay [3]; 97.2% (inactive) in assay [4]; 98.7% (inactive) in assay [5]; 83.8% in assay [6] (setting [9]); 98.7% in assay [6] (setting [10]). The Her2 level in assay [2] was 103% (inactive). In assay [6] (H69AR cells + 2 uM doxorubicin), the differential viability (reversal) is 14.9% (inactive). Besides, the inhibition in assay [7] was 1.54% (inactive); in assay [8] it was 0% (inactive).
In the case of `COc1ccc(-c2cc(N3CCCC3)n3ncnc3n2)cc1`, the viability in assay [1] was 86%; in assay [3], 86% (inactive); in assay [4], 78.7% (inactive); in assay [5] it was 87.2% (inactive); in assay [6] (setting [9]) it was 75.2%; in assay [6] (setting [10]) it was 87.2%. In addition, in assay [2], the Her2 level was 94.5% (inactive). The differential viability (reversal) in assay [6] (H69AR cells + 2 uM doxorubicin) is 11.9% (inactive). Further, the figures for the inhibition in assay [7] and in assay [8] were -5.27% (inactive) and -2.46% (inactive), respectively.
Turning to `Cc1ccccc1-c1nc(CS(=O)(=O)CC(=O)NCc2ccccc2)c(C)o1`, the viability in assay [1] was 93.5%; in assay [3], 93.5% (inactive); in assay [4] it was 87.8% (inactive); in assay [5] it was 96.5% (inactive); in assay [6] (setting [9]) it was 90.4%; in assay [6] (setting [10]), 96.5%. For the same compound, the Her2 level in assay [2] is 100% (inactive). The differential viability (reversal) in assay [6] (H69AR cells + 2 uM doxorubicin) was 6.09% (inactive). In addition, the inhibition is -7.07% (inactive) in assay [7] and -2.3% (inactive) in assay [8].
On to `CCOC(=O)N1CCN(Cc2nc3c(c(=O)[nH]c(=O)n3C)n2Cc2cc(C)ccc2C)CC1`, for which the viability is 102% in assay [1]; 102% (inactive) in assay [3]; 112% (inactive) in assay [4]; 96.1% (inactive) in assay [5]; 88.1% in assay [6] (setting [9]); 96.1% in assay [6] (setting [10]). Further, the Her2 level in assay [2] is 105% (inactive). Besides, the differential viability (reversal) in assay [6] (H69AR cells + 2 uM doxorubicin) is 7.95% (inactive). For the same compound, the results for the inhibition in assay [7] and in assay [8] were -2.27% (inactive) and 0.32% (inactive), respectively.
On to `COc1ccccc1C1C(C#N)=C(N)Oc2cc(C)n(Cc3ccccn3)c(=O)c21` (stereo not given), for which the viability in assay [1] was 108%; in assay [3] it was 108% (inactive); in assay [4], 93.9% (inactive); in assay [5], 90.2% (inactive); in assay [6] (setting [9]), 92.6%; in assay [6] (setting [10]) it was 90.2%. In addition, the Her2 level in assay [2] was 133% (inactive). Besides, the differential viability (reversal) in assay [6] (H69AR cells + 2 uM doxorubicin) was -2.41% (inactive). In addition, the inhibition in assay [7] was -0.66% (inactive); in assay [8], -6.94% (inactive).
Turning to `O=C(Cn1c(NCCO)nc2ccccc21)c1ccccc1`, the viability in assay [1] is 100%; in assay [3] it was 100% (inactive); in assay [4], 99.6% (inactive); in assay [5] it was 104% (inactive); in assay [6] (setting [9]) it was 101%; in assay [6] (setting [10]), 104%. Besides, in assay [2], the Her2 level was 100% (inactive). Further, the differential viability (reversal) in assay [6] (H69AR cells + 2 uM doxorubicin) is 3.85% (inactive). Besides, the inhibition was -2.16% (inactive) in assay [7] and 2.7% (inactive) in assay [8].
Take `Cc1cc2c(cc(C(=O)OCC(=O)NCc3cccs3)n2C(C)C)o1`: the viability is 83% in assay [1]; 83% (inactive) in assay [3]; 37.3% (inactive) in assay [4]; 21.7% (active) in assay [5]; 52.1% in assay [6] (setting [9]); 21.7% in assay [6] (setting [10]). For the same compound, the Her2 level in assay [2] was 63.5% (inactive). In addition, the differential viability (reversal) in assay [6] (H69AR cells + 2 uM doxorubicin) is -30.4% (inactive). Moreover, the inhibition is -6% (inactive) in assay [7] and 5.9% (inactive) in assay [8].
Turning to `COC(=O)c1ccc(C(=O)OC)c(NC(=O)Nc2ccc3c(c2)OCO3)c1`, the viability was 86.5% in assay [1]; 86.5% (inactive) in assay [3]; 89.1% (inactive) in assay [4]; 92.7% (inactive) in assay [5]; 95.4% in assay [6] (setting [9]); 92.7% in assay [6] (setting [10]). Moreover, in assay [2], the Her2 level was 106% (inactive). Besides, the differential viability (reversal) in assay [6] (H69AR cells + 2 uM doxorubicin) was -2.65% (inactive). The inhibition in assay [7] is -0.78% (inactive); in assay [8], -9.67% (inactive).
